Measurements published in ChEMBL document CHEMBL4673367, “N-Benzyl-linoleamide, a Constituent of Lepidium meyenii (Maca), Is an Orally Bioavailable Soluble Epoxide Hydrolase Inhibitor That Alleviates Inflammatory Pain” (J Nat Prod, 2020).
The source made the active and inactive calls.

Columns and labels:
[1] = target: T1, Bifunctional epoxide hydrolase 2 (Mus musculus, UniProt P34914); assay: Inhibition of recombinant mouse sEH expressed in baculovirus expression system using MNPC as substrate by fluorescence-based assay
T1 sequence (P34914 whole entry): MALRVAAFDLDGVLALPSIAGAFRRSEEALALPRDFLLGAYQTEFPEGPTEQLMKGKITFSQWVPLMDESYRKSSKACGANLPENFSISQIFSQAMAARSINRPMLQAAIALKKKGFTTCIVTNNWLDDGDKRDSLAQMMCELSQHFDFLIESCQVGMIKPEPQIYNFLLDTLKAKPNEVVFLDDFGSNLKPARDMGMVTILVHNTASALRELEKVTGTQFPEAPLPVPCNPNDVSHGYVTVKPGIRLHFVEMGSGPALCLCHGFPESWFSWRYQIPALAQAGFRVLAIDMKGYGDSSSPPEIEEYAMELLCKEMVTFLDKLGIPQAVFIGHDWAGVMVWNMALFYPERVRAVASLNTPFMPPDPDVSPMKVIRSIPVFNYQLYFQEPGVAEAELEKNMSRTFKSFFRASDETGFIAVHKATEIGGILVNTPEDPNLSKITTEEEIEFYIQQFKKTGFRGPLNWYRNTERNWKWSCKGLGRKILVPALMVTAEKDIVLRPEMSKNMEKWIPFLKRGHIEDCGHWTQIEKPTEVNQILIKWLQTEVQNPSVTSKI
Method in brief: (§1)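 Recombinant human, mouse or rat sEH tested with serial dilutions of inhibitor in 96-well format. MNPC substrate at 5 μM final. Fluorescent 6-methoxynaphthaldehyde product read at ex 330 / em 465 nm. IC50 derived from these readings.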

[2] = target: T2, Bifunctional epoxide hydrolase 2 (Homo sapiens, UniProt P34913); assay: Inhibition of recombinant human sEH expressed in baculovirus expression system using MNPC as substrate by fluorescence-based assay; method in brief: as §1
T2 sequence (P34913 whole entry): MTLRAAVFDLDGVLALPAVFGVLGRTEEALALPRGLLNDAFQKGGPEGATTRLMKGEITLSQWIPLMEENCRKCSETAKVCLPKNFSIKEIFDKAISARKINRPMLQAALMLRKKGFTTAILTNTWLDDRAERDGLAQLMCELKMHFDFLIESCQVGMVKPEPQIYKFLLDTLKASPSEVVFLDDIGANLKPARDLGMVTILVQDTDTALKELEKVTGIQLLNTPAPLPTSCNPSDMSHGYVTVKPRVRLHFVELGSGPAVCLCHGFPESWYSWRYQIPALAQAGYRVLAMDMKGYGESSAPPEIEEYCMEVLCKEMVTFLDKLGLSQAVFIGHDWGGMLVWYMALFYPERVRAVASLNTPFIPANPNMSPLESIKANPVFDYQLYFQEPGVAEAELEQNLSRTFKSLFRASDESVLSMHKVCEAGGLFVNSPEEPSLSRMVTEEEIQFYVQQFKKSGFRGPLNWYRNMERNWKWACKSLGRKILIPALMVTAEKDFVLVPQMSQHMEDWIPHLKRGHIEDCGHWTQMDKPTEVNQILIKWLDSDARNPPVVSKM

[3] = target: T3, Bifunctional epoxide hydrolase 2 (Rattus norvegicus, UniProt P80299); assay: Inhibition of recombinant rat sEH expressed in baculovirus expression system using MNPC as substrate by fluorescence-based assay; method in brief: as §1
T3 sequence (P80299 whole entry): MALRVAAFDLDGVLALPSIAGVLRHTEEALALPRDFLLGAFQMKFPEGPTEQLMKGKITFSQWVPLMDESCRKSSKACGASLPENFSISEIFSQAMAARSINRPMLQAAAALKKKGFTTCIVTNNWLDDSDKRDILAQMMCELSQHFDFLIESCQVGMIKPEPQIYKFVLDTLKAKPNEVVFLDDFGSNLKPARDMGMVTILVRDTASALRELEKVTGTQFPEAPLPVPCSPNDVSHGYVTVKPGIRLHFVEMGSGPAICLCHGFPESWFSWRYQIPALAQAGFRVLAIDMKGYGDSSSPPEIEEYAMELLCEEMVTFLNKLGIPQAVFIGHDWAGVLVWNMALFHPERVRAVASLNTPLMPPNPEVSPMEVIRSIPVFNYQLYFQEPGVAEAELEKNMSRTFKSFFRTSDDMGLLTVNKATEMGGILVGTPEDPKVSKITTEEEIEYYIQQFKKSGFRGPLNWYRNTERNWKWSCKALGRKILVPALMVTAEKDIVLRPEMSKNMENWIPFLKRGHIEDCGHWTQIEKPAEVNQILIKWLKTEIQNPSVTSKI

[4] = Cmax in Sprague-Dawley rat at 100 mg/kg, po measured up to 96 hrs by LC/MS/MS analysis; format: ADME, organism-based; design: route oral, dose 100 mg/kg, time <=96; settings: in vivo
Method in brief: (§2)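 Male SD rats (8 weeks, 250–300 g, n=4/group) given a single oral gavage of 100 mg/kg in 100% NEOBEE 1053. Plasma concentrations followed over a 96-h time course. Blood processed and quantified by an earlier reported method. Parameters reported as mean ± SEM.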

[5] = Tmax in Sprague-Dawley rat at 100 mg/kg, po measured up to 96 hrs by LC/MS/MS analysis; format: ADME, organism-based; settings: in vivo; method in brief: as §2
[6] = Half life in Sprague-Dawley rat at 100 mg/kg, po measured up to 96 hrs by LC/MS/MS analysis; format: ADME, organism-based; settings: in vivo; method in brief: as §2
[7] = AUC in Sprague-Dawley rat at 100 mg/kg, po measured up to 96 hrs by LC/MS/MS analysis; format: ADME, organism-based; design: route oral, dose 100 mg/kg, time <=96; settings: in vivo; method in brief: as §2
Rattus norvegicus = assay: Antinociceptive activity against LPS-induced inflammatory pain Sprague-Dawley rat model assessed as increase in paw withdrawal threshold at 100 mg/kg, po measured up to 6 hrs by von Frey assay; format: functional, organism-based; settings: time hrs <=6
Method in brief: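 Male SD rats, n=4/group, randomized and blinded. Baseline von Frey mechanical withdrawal thresholds taken before dosing. Oral gavage of 100 mg/kg in 1 mL 100% NEOBEE 1053 (vehicle control alongside). Immediately after, 50 μL of 0.2 μg/mL LPS in saline injected intraplantar into one hind paw. Ipsilateral thresholds measured 3–5 times per rat per time point over 6 h. Expressed as percent of baseline, group mean ± SEM.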

Compound | IC50 [1] | IC50 [2] | IC50 [3] | Cmax [4] | Tmax [5] | t1/2 [6] | AUC [7] | Activity (Rattus norvegicus)
CCCCCCCCCCCCCCCC(=O)NCc1ccc(OC)c(OC)c1 | > 100000 nM | 7060 nM | 15900 nM | – | – | – | – | –
CCCCC/C=C\C/C=C\C/C=C\C/C=C\CCCC(=O)NCc1ccccc1 | 50 nM | 123 nM | 40 nM | – | – | – | – | –
CCCCC/C=C\C/C=C\CCCCCCCC(=O)NCCc1ccccc1 | 91 nM | – | 33 nM | – | – | – | – | –
CCCCCCCCCCCCCCCC(=O)NCc1ccccc1 | 422 nM | 524 nM | 370 nM | – | – | – | – | –
CCCCC/C=C\C/C=C\CCCCCCCC(=O)NCc1ccccc1 | 44 nM | 155 nM | 41 nM | 519 nM | 3 h | 9 h | 3.69 µM·h | Active
CCCCCCCCCCCCCCCCCC(=O)NCc1cccc(OC)c1 | 89900 nM | 16100 nM | 28700 nM | – | – | – | – | –
CCCCC/C=C\C/C=C\C/C=C\C/C=C\CCCC(=O)NCc1cccc(OC)c1 | 73 nM | 55 nM | 22 nM | – | – | – | – | –
CC/C=C\C/C=C\C/C=C\C/C=C\C/C=C\CCCC(=O)NCc1ccccc1 | 43 nM | 111 nM | 29 nM | – | – | – | – | –
CCCCCCCC/C=C\CCCCCCCC(=O)NCc1cccc(OC)c1 | 126 nM | 241 nM | 84 nM | – | – | – | – | –
CC/C=C\C/C=C\C/C=C\CCCCCCCC(=O)NCc1ccccc1 | 28 nM | 134 nM | 23 nM | 54 nM | 6 h | 14.6 h | 0.723 µM·h | inactive
CC/C=C\C/C=C\C/C=C\C/C=C\C/C=C\CCCC(=O)NCc1cccc(OC)c1 | 49 nM | 63 nM | 18.6 nM | – | – | – | – | –
CCCCCCCC/C=C\CCCCCCCC(=O)NCc1ccccc1 | 265 nM | 893 nM | 198 nM | – | – | – | – | –

More lines, main results first:

IC50 [1] | IC50 [2] | IC50 [3] | Cmax [4] | Tmax [5] | t1/2 [6] | AUC [7] | Compound | Activity (Rattus norvegicus)
159 nM | 235 nM | 113 nM | – | – | – | – | CCCCCCCCCCCCCCCC(=O)NCc1cccc(OC)c1 | –
39 nM | 15 nM | 15 nM | – | – | – | – | CC/C=C\C/C=C\C/C=C\CCCCCCCC(=O)NCCc1ccccc1 | –
122 nM | 84 nM | 90 nM | – | – | – | – | CC/C=C\C/C=C\C/C=C\CCCCCCCC(=O)NCc1ccc(OC)c(OC)c1 | –
27 nM | 76 nM | 9.3 nM | – | – | – | – | CC/C=C\C/C=C\C/C=C\CCCCCCCC(=O)NCc1cccc(OC)c1 | –
38 nM | 92 nM | 43 nM | – | – | – | – | CCCCC/C=C\C/C=C\CCCCCCCC(=O)NCc1cccc(OC)c1 | –
59600 nM | > 100000 nM | 35800 nM | – | – | – | – | CCCCCCCCCCCCCCCCCC(=O)NCc1ccccc1 | –
148 nM | 104 nM | 111 nM | – | – | – | – | CCCCC/C=C\C/C=C\CCCCCCCC(=O)NCc1ccc(OC)c(OC)c1 | –
